Assay results as given in ChEMBL document CHEMBL3124923, “Isolation, structure elucidation, and biological activity of altersolanol P using Staphylococcus aureus fitness test based genome-wide screening” (2014).
≈ marks a conversion by molar mass, not a printed value. Calls of active or inactive are those of the source. The calls are words filed in the database; no cut-off is given here.

Tests used:
Assay type in all cases: functional
Pseudomonas aeruginosa = assay: Antimicrobial activity against Pseudomonas aeruginosa
Staphylococcus aureus [1] = assay: Antimicrobial activity against Staphylococcus aureus
Enterococcus faecalis = assay: Antimicrobial activity against vancomycin-sensitive Enterococcus faecalis CL 8516 after 20 hrs by 2-fold serial broth dilution method; conditions: CL 8516, 20 h
Outline: (§1)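 MIC read following the NCCLS (now CLSI) method, using 2-fold serial dilutions of test compound against each strain.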

Candida albicans = assay: Antimicrobial activity against Candida albicans MY 1055 after 20 hrs by 2-fold serial broth dilution method; conditions: MY 1055, 20 h
Outline: (§2)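 MIC for each strain determined following the NCCLS (now CLSI) method, using 2-fold serial dilution of the compound. For the S. aureus Smith strain, MIC was also run with 50% human serum in the medium.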

Haemophilus influenzae = assay: Antimicrobial activity against Haemophilus influenzae MB 4572 after 20 hrs by 2-fold serial broth dilution method; conditions: MB 4572, 20 h; outline: as §2
Escherichia coli [2] = assay: Antimicrobial activity against Escherichia coli MB 5746 harboring envA/tolC gene after 20 hrs by 2-fold serial broth dilution method; conditions: MB 5746, 20 h; outline: as §1
Escherichia coli [3] = assay: Antimicrobial activity against wild-type Escherichia coli MB 2884 after 20 hrs by 2-fold serial broth dilution method; conditions: MB 2884, 20 h; outline: as §2
Bacillus subtilis = assay: Antimicrobial activity against Bacillus subtilis MB 964 after 20 hrs by 2-fold serial broth dilution method; conditions: MB 964, 20 h; outline: as §2
Streptococcus pneumoniae [4] = assay: Antimicrobial activity against Streptococcus pneumoniae CL 2883 grown in iso sensitet medium after 20 hrs by 2-fold serial broth dilution method; conditions: CL 2883, 20 h; outline: as §2
Streptococcus pneumoniae [5] = assay: Antimicrobial activity against Streptococcus pneumoniae CL 2883 grown in 2.5 % lysed horse blood medium after 20 hrs by 2-fold serial broth dilution method; conditions: CL 2883, 20 h; outline: as §2
Staphylococcus aureus [6] = assay: Antimicrobial activity against Staphylococcus aureus Smith MB 2865 after 20 hrs by 2-fold serial broth dilution method in presence of 50 % human serum; conditions: for MIC: Smith MB 2865, 20 h; outline: as §2
Staphylococcus aureus [7] = assay: Antimicrobial activity against Staphylococcus aureus Smith MB 2865 after 20 hrs by 2-fold serial broth dilution method; conditions: Smith MB 2865, 20 h; outline: as §2

Row | MIC (Pseudomonas aeruginosa) [µg/mL] | MIC (Staphylococcus aureus [1]) [µg/mL] | Structure (SMILES) | other results
1 | 12.5 (≈ 39 µM) | 12.5 (≈ 39 µM) | COc1cc(O)c2c(c1)C(=O)C1=C(C[C@@H](O)[C@@](C)(O)[C@@H]1O)C2=O [ALTERSOLANOL C] | –
2 | 12.5 (≈ 41.1 µM) | 12.5 (≈ 41.1 µM) | COc1cc(O)c2c(c1)C(=O)C1=C(C[C@@H](O)[C@@](C)(O)C1)C2=O [ALTERSOLANOL B] | –
3 | 12.5 (≈ 37.2 µM) | 12.5 (≈ 37.2 µM) | COc1cc(O)cc2c1C(=O)C1=C(C2=O)[C@H](O)[C@](C)(O)[C@H](O)[C@H]1O | –
4 | 12.5 (≈ 38.5 µM) | 12.5 (≈ 38.5 µM) | COc1cc(O)c2c(c1)C(=O)[C@@H]1[C@H](C[C@@H](O)[C@@](C)(O)[C@@H]1O)[C@H]2O [ALTERSOLANOL K] | MIC (Candida albicans): 8 µg/mL (≈ 24.7 µM); Activity (Staphylococcus aureus [6]): Active
5 | 12.5 (≈ 39 µM) | 12.5 (≈ 39 µM) | COc1cc(O)c2c(c1)C(=O)C1=C(C[C@H](O)[C@@](C)(O)[C@@H]1O)C2=O | –
6 | 12.5 (≈ 37.4 µM) | 12.5 (≈ 37.4 µM) | COc1cc(O)c2c(c1)C(=O)C1=C(C2=O)[C@H](C)[C@@H](O)[C@@](C)(O)[C@@H]1O | –

Continued, molecule first:

Row | Structure (SMILES) | MIC (Pseudomonas aeruginosa) [µg/mL] | MIC (Staphylococcus aureus [1]) [µg/mL] | other results
7 | C[C@@]1(O)CCC2=C(C(=O)c3cccc(O)c3C2=O)[C@@H]1O | – | 2 (≈ 7.29 µM) | MIC (Enterococcus faecalis): 1 µg/mL (≈ 3.65 µM); MIC (Candida albicans): 8 µg/mL (≈ 29.2 µM); MIC (Haemophilus influenzae): 2 µg/mL (≈ 7.29 µM); MIC (Escherichia coli [2]): 32 µg/mL (≈ 117 µM); MIC (Escherichia coli [3]): > 64 µg/mL; MIC (Bacillus subtilis): 2 µg/mL (≈ 7.29 µM); MIC (Streptococcus pneumoniae [4]): 4 µg/mL (≈ 14.6 µM); MIC (Streptococcus pneumoniae [5]): 8 µg/mL (≈ 29.2 µM); MIC (Staphylococcus aureus [6]): > 64 µg/mL; MIC (Staphylococcus aureus [7]): 4 µg/mL (≈ 14.6 µM)
8 | COc1cc(O)c2c(c1)C(=O)C1=C(C2=O)[C@H](O)[C@@H](O)[C@@](C)(O)[C@@H]1O [ALTERSOLANOL A] | 12.5 (≈ 37.2 µM) | 12.5 (≈ 37.2 µM) | –
9 | CC1(C)S[C@@H]2[C@H](NC(=O)Cc3ccccc3)C(=O)N2[C@H]1C(=O)O [PENICILLIN G] | – | – | MIC (Enterococcus faecalis): 4 µg/mL (≈ 12 µM); MIC (Candida albicans): > 64 µg/mL; MIC (Haemophilus influenzae): 0.06 µg/mL (≈ 0.179 µM); MIC (Escherichia coli [2]): 8 µg/mL (≈ 23.9 µM); MIC (Bacillus subtilis): < 0.06 µg/mL; MIC (Streptococcus pneumoniae [4]): < 0.015 µg/mL; MIC (Streptococcus pneumoniae [5]): < 0.015 µg/mL; MIC (Staphylococcus aureus [6]): 0.12 µg/mL; MIC (Staphylococcus aureus [7]): < 0.06 µg/mL
10 | COc1cc(O)cc2c1C(=O)C1=C(C2=O)[C@@H](O)[C@](C)(O)[C@H](O)[C@H]1O | 12.5 (≈ 37.2 µM) | 12.5 (≈ 37.2 µM) | –
11 | COc1cc(O)c2c(c1)C(=O)[C@H]1C[C@](C)(O)[C@H](O)C[C@@H]1[C@H]2O [ALTERSOLANOL J] | 12.5 (≈ 40.5 µM) | 12.5 (≈ 40.5 µM) | –
12 | COc1cc(O)c2c(c1)C(=O)C1=C(C2=O)[C@H](O)[C@H](O)[C@@](C)(O)[C@@H]1O | 12.5 (≈ 37.2 µM) | 12.5 (≈ 37.2 µM) | –
